Data: ChEMBL document CHEMBL1921744, “Lipophosphonoxins: new modular molecular structures with significant antibacterial properties” (J Med Chem, 2011)
Converted amounts (≈) assume the structure as drawn. Blank lines part the entries; values can stand above or below the compound they belong to. The source made the active and inactive calls. The rule behind the calls is not given here.

How the values were obtained:
[1] = system: Enterococcus faecium; assay: Antibacterial activity against vancomycin-resistant Enterococcus faecium SR7917; assay type: functional
[2] = system: Enterococcus faecalis; assay: Antibacterial activity against Enterococcus faecalis ATCC 29212; assay type: functional
[3] = system: Enterococcus faecalis; assay: Antibacterial activity against vancomycin-resistant Enterococcus faecalis SR7914; assay type: functional
[4] = Induction of apoptosis in human Erythroid progenitor cells assessed as caspase 3/7 activation after 4 hrs by Caspase-Glo 3/7 assay
In short: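 Cord-blood-derived human erythroid progenitor cells plated at 25000 cells/well and exposed to compound prediluted in medium. Caspase 3/7 activation read by Caspase-Glo 3/7 luminescence 4 h after addition, normalized to untreated control cells set as 100%.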

[5] = system: Escherichia coli; assay: Antibacterial activity against Escherichia coli after 24 to 48 hrs by microdilution method; assay type: functional
In short: (§1)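 Incubation 24/48 h at 37 °C. MIC read as the lowest concentration inhibiting growth. MBC determined by transferring 10 μL from wells onto blood agar, taken as the lowest concentration with no visible growth.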

[6] = Cytotoxicity against human Erythroid progenitor cells assessed as cell viability after 48 hrs by CellTiter-blue assay; assay type: cell-based
In short: (§2)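 Normal human erythroid progenitor cells, expanded from umbilical cord blood, plated at 25000 cells/well immediately before compound addition (added as a 5× predilution in culture medium). Viability by CellTiter-Blue fluorescence 48 h after addition, normalized to untreated cells set as 100%.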

[7] = Cytotoxicity against human Erythroid progenitor cells assessed as maximum safe concentration after 48 hrs by CellTiter-blue assay; assay type: cell-based; conditions: read-out: Activity; in short: as §2
[8] = system: Pseudomonas aeruginosa; assay: Antibacterial activity against Pseudomonas aeruginosa after 24 to 48 hrs by microdilution method; assay type: functional; in short: as §1
[9] = system: Streptococcus agalactiae; assay: Antibacterial activity against Streptococcus agalactiae after 24 to 48 hrs by microdilution method; assay type: functional; in short: as §1
[10] = system: Bacillus subtilis; assay: Inhibition of Bacillus subtilis RNA polymerase using [alpha-32P]-UTP at 1 mM pretreated for 5 mins measured after 15 mins by electrophoresis analysis
In short: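 Reconstituted B. subtilis RNAP σA holoenzyme (6 nM) with supercoiled pLK7 template carrying the rrnB P1 promoter (4 ng/μL). Nucleotides: ATP/CTP/GTP 200 μM, UTP 10 μM plus 2 μM [α-³²P]-UTP. Compound at 1 mM; 5 min preincubation at 30 °C, started with RNAP, stopped after 15 min with formamide/EDTA.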

[11] = system: Enterococcus faecalis; assay: Antibacterial activity against Enterococcus faecalis CCM 4224 after 24 to 48 hrs by microdilution method; assay type: functional; in short: as §1
[12] = system: Bacillus subtilis; assay: Antibacterial activity against Bacillus subtilis after 24 to 48 hrs by microdilution method; assay type: functional; in short: as §1
[13] = system: Staphylococcus aureus; assay: Antibacterial activity against Staphylococcus aureus CCM 4223 after 24 to 48 hrs by microdilution method; assay type: functional; in short: as §1
[14] = system: Staphylococcus epidermidis; assay: Antibacterial activity against methicillin-resistant Staphylococcus epidermidis 8700/B after 24 to 48 hrs by microdilution method; assay type: functional
In short: (§3)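 Broth microdilution MIC on clinical isolates from Teaching Hospital Olomouc, stored at −80 °C. Compounds were serially diluted in brain heart infusion broth over 200–1.56 μg/mL (sometimes extended to 0.78 μg/mL), with an inoculum of 10⁵⁻⁶ CFU/ml per well. Plates were incubated at 37 °C and read at 24/48 h. MIC was taken as the lowest concentration inhibiting growth.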

[15] = system: Enterococcus faecium; assay: Antibacterial activity against vancomycin-resistant Enterococcus faecium VanA419/ana after 24 to 48 hrs by microdilution method; assay type: functional; in short: as §3
[16] = system: Escherichia coli; assay: Antibacterial activity against permeabilized Escherichia coli DH5[alpha] assessed as log reduction of colony forming unit at 10 uM; assay type: functional, organism-based
In short: (§4)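 Competent (permeabilized) E. coli DH5α cells were mixed with 5 ng pUC18 (ampR) and serially diluted compound or buffer only. Steps: 30 min on ice, heat shock at 42 °C for 90 s, 5 min on ice, then LB without antibiotic for 1 h at 37 °C with shaking. Plated on LB agarose with ampicillin 100 μg/mL overnight at 37 °C. Colonies counted against the no-compound control.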

[17] = system: Escherichia coli; assay: Antibacterial activity against permeabilized Escherichia coli DH5[alpha] assessed as cell killing at 10 uM; assay type: functional; in short: as §4
[18] = system: Staphylococcus haemolyticus; assay: Antibacterial activity against fluoroquinolone-resistant Staphylococcus haemolyticus 16568 after 24 to 48 hrs by microdilution method; assay type: functional; in short: as §3
[19] = system: Staphylococcus aureus; assay: Antibacterial activity against methicillin-resistant Staphylococcus aureus 4591 after 24 to 48 hrs by microdilution method; assay type: functional; in short: as §3

Structure (SMILES): CN[C@H](CC(C)C)C(=O)N[C@H]1C(=O)N[C@@H](CC(N)=O)C(=O)N[C@H]2C(=O)N[C@H]3C(=O)N[C@H](C(=O)N[C@H](C(=O)O)c4cc(O)cc(O)c4-c4cc3ccc4O)[C@H](O)c3ccc(c(Cl)c3)Oc3cc2cc(c3O[C@@H]2O[C@H](CO)[C@@H](O)[C@H](O)[C@H]2O[C@H]2C[C@](C)(N)[C@H](O)[C@H](C)O2)Oc2ccc(cc2Cl)[C@H]1O [VANCOMYCIN]
MIC [1]: > 64 µg/mL
MIC [2]: 1 µg/mL (≈ 0.69 µM)
MIC [3]: > 64 µg/mL

MIC [5]: > 200 µg/mL
MIC [8]: > 200 µg/mL
Structure (SMILES): CC(C)(C)C(=O)SCCOP(=O)(CCN1C[C@@H](O)[C@H](O)C1)OC[C@H]1O[C@@H](n2ccc(=O)[nH]c2=O)[C@H](O)[C@@H]1O (some centres undefined)
Activity [4]: Non-toxic
IC50 [6]: > 1000 µg/mL
MNTC at 48 h [7]: > 1000 µg/mL

MIC [5]: > 200 µg/mL
MIC [8]: > 200 µg/mL
Structure (SMILES): CCOP(=O)(CCN1C[C@@H](O)[C@H](O)C1)OC[C@H]1O[C@@H](n2ccc(=O)[nH]c2=O)[C@H](O)[C@@H]1O (some centres undefined)
Activity [4]: Non-toxic

MIC [9]: 12.5 µg/mL (≈ 16.7 µM)
inhibition [10]: inactive
MIC [5]: > 200 µg/mL
MIC [8]: > 200 µg/mL
Structure (SMILES): CCCCCCCCCCCCCCCCOCCCOP(=O)(CCN1C[C@@H](O)[C@@H](O)[C@@H](O)C1)OC[C@H]1O[C@@H](n2ccc(=O)[nH]c2=O)[C@H](O)[C@@H]1O (some centres undefined)
Activity [4]: Non-toxic
IC50 [6]: 149 µg/mL (≈ 199 µM)
MNTC at 48 h [7]: 62.5 µg/mL

Structure (SMILES): CCCCCCCCCCCCCCCCOP(=O)(CCN1C[C@@H](O)[C@H](O)C1)OC[C@H]1O[C@@H](n2ccc(=O)[nH]c2=O)[C@H](O)[C@@H]1O (stereo in doubt; 12i-P1) [listing 1 of 2 here]
Activity [11]: Active
Activity [9]: Active
Activity [12]: Active
Activity [13]: Active

Structure (SMILES): CCCCCCCCCCCCCCCCOP(=O)(CCN1C[C@@H](O)[C@H](O)C1)OC[C@H]1O[C@@H](n2ccc(=O)[nH]c2=O)[C@H](O)[C@@H]1O (stereo in doubt; 12i-P1) [listing 2 of 2 here]
Activity [4]: Toxic

Structure (SMILES): CCCCCCCCCCCCCCCCOCCCOP(=O)(CCN1C[C@@H](O)[C@H](O)C1)OC[C@H]1O[C@@H](n2ccc(N)nc2=O)[C@H](O)[C@@H]1O (some centres undefined)
MIC [11]: 6.25 µg/mL (≈ 8.69 µM)
MIC [9]: 3.13 µg/mL (≈ 4.35 µM)
MIC [14]: 6.25 µg/mL (≈ 8.69 µM)
MIC [12]: 3.13 µg/mL (≈ 4.35 µM)
Activity [4]: Non-toxic
MIC [13]: 25 µg/mL (≈ 34.8 µM)
MIC [5]: > 200 µg/mL
IC50 [6]: 67 µg/mL (≈ 93.2 µM)
MIC [15]: 6.25 µg/mL (≈ 8.69 µM)
MNTC at 48 h [7]: 31.2 µg/mL
MIC [8]: > 200 µg/mL

Structure (SMILES): CCCCCCCCCCCCCCCCOCCCOP(=O)(CCN1C[C@H](O)[C@@H](O)C1)OC[C@H]1O[C@@H](n2ccc(=O)[nH]c2=O)[C@H](O)[C@@H]1O (some centres undefined)
MIC [11]: 12.5 µg/mL (≈ 17.4 µM)
MIC [9]: 6.25 µg/mL (≈ 8.68 µM)
MIC [14]: 6.25 µg/mL (≈ 8.68 µM)
inhibition [10]: inactive
MIC [12]: 6.25 µg/mL (≈ 8.68 µM)
Activity [4]: Non-toxic
MIC [5]: > 200 µg/mL
IC50 [6]: 47 µg/mL (≈ 65.3 µM)
MIC [15]: 6.25 µg/mL (≈ 8.68 µM)
MNTC at 48 h [7]: 31.2 µg/mL
MIC [8]: > 200 µg/mL

Structure (SMILES): CCCCCCCCCCCCCCCCOCCCOP(=O)(CCN1C[C@@H](O)[C@H](O)C1)OC[C@H]1O[C@@H](n2ccc(=O)[nH]c2=O)[C@H](O)[C@@H]1O (some centres undefined)
MIC [11]: 12.5 µg/mL (≈ 17.4 µM)
MIC [9]: 3.13 µg/mL (≈ 4.35 µM)
Activity [16]: Active
MIC [14]: 3.13 µg/mL (≈ 4.35 µM)
inhibition [10]: inactive
MIC [12]: 6.25 µg/mL (≈ 8.68 µM)
Activity [4]: Non-toxic
MIC [5]: > 200 µg/mL
IC50 [6]: 91 µg/mL (≈ 126 µM)
MIC [15]: 6.25 µg/mL (≈ 8.68 µM)
Activity [17]: 90%
MNTC at 48 h [7]: 62.5 µg/mL
MIC [8]: > 200 µg/mL

Structure (SMILES): CCCCCCCCCCCCCCCCOP(=O)(CCN1C[C@@H](O)[C@H](O)C1)OC[C@H]1O[C@@H](n2ccc(=O)[nH]c2=O)[C@H](O)[C@@H]1O (mixture of isomers)
MIC [11]: 6.25 µg/mL
MIC [9]: 1.56 µg/mL
MIC [18]: 12.5 µg/mL
MIC [14]: 3.13 µg/mL
MIC [12]: 3.13 µg/mL
Activity [4]: Non-toxic
MIC [13]: 6.25 µg/mL
MIC [5]: > 200 µg/mL
IC50 [6]: 56 µg/mL
MIC [15]: 3.13 µg/mL
Activity [17]: 90%
MIC [19]: 12.5 µg/mL
MNTC at 48 h [7]: 31.2 µg/mL
MIC [8]: > 200 µg/mL

Structure (SMILES): CCCCCCCCCCCCCCCCCCOP(=O)(CCN1C[C@@H](O)[C@H](O)C1)OC[C@H]1O[C@@H](n2ccc(=O)[nH]c2=O)[C@H](O)[C@@H]1O (some centres undefined)
MIC [11]: 6.25 µg/mL (≈ 9.06 µM)
MIC [9]: 3.13 µg/mL (≈ 4.54 µM)
MIC [14]: 6.25 µg/mL (≈ 9.06 µM)
MIC [12]: 6.25 µg/mL (≈ 9.06 µM)
Activity [4]: Non-toxic
MIC [13]: 12.5 µg/mL (≈ 18.1 µM)
MIC [5]: > 200 µg/mL
IC50 [6]: 36 µg/mL (≈ 52.2 µM)
MIC [15]: 6.25 µg/mL (≈ 9.06 µM)
MIC [19]: 200 µg/mL (≈ 290 µM)
MNTC at 48 h [7]: 15.6 µg/mL
MIC [8]: > 200 µg/mL
